In ChEMBL document CHEMBL1777788, “Synthesis and in vitro antimicrobial activities of new (cyano-NNO-azoxy)pyrazole derivatives” (2011):
Values after ≈ are worked out from the molar mass of the structure shown.

Tests used:
Assay type in all cases: functional
Candida parapsilosis [1] = assay: Antimicrobial activity against Candida parapsilosis ATCC 22019 after 48 hrs by microdilution broth method; details: Lodderomyces parapsilosis, ATCC 22019, 48 h
In short: (§1)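 Yeasts were grown overnight on Sabouraud dextrose agar at 35°C, suspended in water, and adjusted at 530 nm to McFarland 0.5 (approximately 1-5 x 10^6 CFU/ml). They were then diluted 1:100 and 1:20 in RPMI 1640 with 0.165 M MOPS and 2% glucose. Compound in DMSO was tested at ten concentrations, 0.25–256 mg/L, with incubation at 35°C. At 48 h, MIC was read spectrophotometrically as 50% turbidity reduction versus growth control.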

Candida albicans [2] = assay: Antimicrobial activity against Candida albicans isolate 31 after 48 hrs by microdilution broth method; details: isolate 31, 48 h; in short: as §1
Candida albicans [3] = assay: Antimicrobial activity against Candida albicans isolate 41 after 48 hrs by microdilution broth method; details: isolate 41, 48 h; in short: as §1
Candida albicans [4] = assay: Antimicrobial activity against Candida albicans isolate 47 after 48 hrs by microdilution broth method; details: isolate 47, 48 h; in short: as §1
Candida albicans [5] = assay: Antimicrobial activity against Candida albicans isolate 48 after 48 hrs by microdilution broth method; details: isolate 48, 48 h; in short: as §1
Pichia kudriavzevii [6] = assay: Antimicrobial activity against Candida krusei isolate 31 after 48 hrs by microdilution broth method; details: isolate 31, 48 h; in short: as §1
Candida tropicalis [7] = assay: Antimicrobial activity against Candida tropicalis isolate 33 after 48 hrs by microdilution broth method; details: isolate 33, 48 h; in short: as §1
Candida tropicalis [8] = assay: Antimicrobial activity against Candida tropicalis isolate 11 after 48 hrs by microdilution broth method; details: isolate 11, 48 h; in short: as §1
Candida tropicalis [9] = assay: Antimicrobial activity against Candida tropicalis isolate 15 after 48 hrs by microdilution broth method; details: isolate 15, 48 h; in short: as §1
Candida tropicalis [10] = assay: Antimicrobial activity against Candida tropicalis isolate 22 after 48 hrs by microdilution broth method; details: isolate 22, 48 h; in short: as §1
Nakaseomyces glabratus [11] = assay: Antimicrobial activity against Candida glabrata isolate 32 after 48 hrs by microdilution broth method; details: isolate 32, 48 h; in short: as §1
Nakaseomyces glabratus [12] = assay: Antimicrobial activity against Candida glabrata isolate 46 after 48 hrs by microdilution broth method; in short: as §1
Nakaseomyces glabratus [13] = assay: Antimicrobial activity against Candida glabrata isolate 49 after 48 hrs by microdilution broth method; in short: as §1
Candida parapsilosis [14] = assay: Antimicrobial activity against Candida parapsilosis isolate 26 after 48 hrs by microdilution broth method; details: Lodderomyces parapsilosis, isolate 26, 48 h; in short: as §1
Candida parapsilosis [15] = assay: Antimicrobial activity against Candida parapsilosis isolate 39 after 48 hrs by microdilution broth method; details: Lodderomyces parapsilosis, isolate 39, 48 h
In short: (§2)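 Yeasts grown overnight on Sabouraud dextrose agar at 35°C, suspended in sterile water, and adjusted to McFarland 0.5 at 530 nm (about 1-5 x 10^6 CFU/ml), then diluted 1:100 and 1:20 in RPMI 1640 with 0.165 M MOPS and 2% glucose. Compound in DMSO tested at ten concentrations, 0.25-256 mg/L, at 35°C. MIC read spectrophotometrically at 48 h as 50% turbidity reduction versus growth control.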

Candida parapsilosis [16] = assay: Antimicrobial activity against Candida parapsilosis isolate 44 after 48 hrs by microdilution broth method; details: Lodderomyces parapsilosis, isolate 44, 48 h; in short: as §1
Candida parapsilosis [17] = assay: Antimicrobial activity against Candida parapsilosis isolate 19 after 48 hrs by microdilution broth method; details: Lodderomyces parapsilosis, isolate 19, 48 h; in short: as §1
[18] = test system: Cryptococcus deneoformans; assay: Antimicrobial activity against Cryptococcus neoformans var. neoformans isolate 14 after 48 hrs by microdilution broth method; details: isolate 14, 48 h; in short: as §1
[19] = test system: Cryptococcus deneoformans; assay: Antimicrobial activity against Cryptococcus neoformans var. neoformans isolate 27 after 48 hrs by microdilution broth method; details: isolate 27, 48 h; in short: as §1
[20] = test system: Cryptococcus deneoformans; assay: Antimicrobial activity against Cryptococcus neoformans var. neoformans isolate 30 after 48 hrs by microdilution broth method; details: isolate 30, 48 h; in short: as §1
[21] = test system: Cryptococcus deneoformans; assay: Antimicrobial activity against Cryptococcus neoformans var. neoformans isolate 25 after 48 hrs by microdilution broth method; details: isolate 25, 48 h; in short: as §1
Candida albicans [22] = assay: Antimicrobial activity against Candida albicans ATCC 90028 after 48 hrs by microdilution broth method; details: ATCC 90028, 48 h; in short: as §2
Pichia kudriavzevii [23] = assay: Antimicrobial activity against Candida krusei isolate 43 after 48 hrs by microdilution broth method
Pichia kudriavzevii [24] = assay: Antimicrobial activity against Candida krusei isolate 48 after 48 hrs by microdilution broth method
Nakaseomyces glabratus [25] = assay: Antimicrobial activity against Candida glabrata isolate 30 after 48 hrs by microdilution broth method; in short: as §1
Pichia kudriavzevii [26] = assay: Antimicrobial activity against Candida krusei ATCC 6258 after 48 hrs by microdilution broth method; details: ATCC 6258, 48 h

Compound	MIC (Candida parapsilosis [1])	MIC (Candida albicans [2])	MIC (Candida albicans [4])	MIC (Candida albicans [5])	MIC (Pichia kudriavzevii [6])	MIC (Candida tropicalis [7])	MIC (Candida tropicalis [8])	MIC (Candida tropicalis [9])	MIC (Candida tropicalis [10])	MIC (Nakaseomyces glabratus [11])	MIC (Nakaseomyces glabratus [12])	MIC (Nakaseomyces glabratus [13])	MIC (Candida parapsilosis [14])	MIC (Candida parapsilosis [15])	MIC (Candida parapsilosis [17])	MIC [18]	MIC [19]	MIC [20]	MIC [21]	MIC (Candida albicans [22])	further results
C[C@@H]1[C@H](O)[C@@H](C)/C=C/C=C/C=C/C=C/C=C/C=C/C=C/[C@H](O[C@@H]2O[C@H](C)[C@@H](O)[C@H](N)[C@@H]2O)C[C@@H]2O[C@](O)(C[C@@H](O)C[C@@H](O)[C@H](O)CC[C@@H](O)C[C@@H](O)CC(=O)O[C@H]1C)C[C@H](O)[C@H]2C(=O)O [AMPHOTERICIN B]	1 µg/mL (≈ 1.08 µM)	0.5 µg/mL (≈ 0.541 µM)	1 µg/mL (≈ 1.08 µM)	0.5 µg/mL (≈ 0.541 µM)	0.5 µg/mL (≈ 0.541 µM)	1 µg/mL (≈ 1.08 µM)	1 µg/mL (≈ 1.08 µM)	1 µg/mL (≈ 1.08 µM)	0.5 µg/mL (≈ 0.541 µM)	0.5 µg/mL (≈ 0.541 µM)	1 µg/mL (≈ 1.08 µM)	0.5 µg/mL (≈ 0.541 µM)	0.5 µg/mL (≈ 0.541 µM)	0.5 µg/mL (≈ 0.541 µM)	0.5 µg/mL (≈ 0.541 µM)	0.25 µg/mL (≈ 0.271 µM)	0.12 µg/mL (≈ 0.13 µM)	0.5 µg/mL (≈ 0.541 µM)	0.5 µg/mL (≈ 0.541 µM)	0.5 µg/mL (≈ 0.541 µM)	MIC (Candida albicans [3]): 0.5 µg/mL (≈ 0.541 µM); MIC (Candida parapsilosis [16]): 0.5 µg/mL (≈ 0.541 µM)
C[C@@H](c1ncncc1F)[C@](O)(Cn1cncn1)c1ccc(F)cc1F [VORICONAZOLE]	0.06 µg/mL (≈ 0.172 µM)	< 0.008 µg/mL	0.008 µg/mL (≈ 0.0229 µM)	< 0.008 µg/mL	0.12 µg/mL (≈ 0.344 µM)	< 0.008 µg/mL	0.12 µg/mL (≈ 0.344 µM)	0.06 µg/mL (≈ 0.172 µM)	0.06 µg/mL (≈ 0.172 µM)	4 µg/mL (≈ 11.5 µM)	0.25 µg/mL (≈ 0.716 µM)	0.12 µg/mL (≈ 0.344 µM)	< 0.008 µg/mL	0.016 µg/mL (≈ 0.0458 µM)	0.008 µg/mL (≈ 0.0229 µM)	< 0.008 µg/mL	0.016 µg/mL (≈ 0.0458 µM)	0.016 µg/mL (≈ 0.0458 µM)	0.016 µg/mL (≈ 0.0458 µM)	0.008 µg/mL (≈ 0.0229 µM)	MIC (Candida albicans [3]): < 0.008 µg/mL; MIC (Pichia kudriavzevii [23]): 0.5 µg/mL (≈ 1.43 µM); MIC (Pichia kudriavzevii [24]): 0.25 µg/mL (≈ 0.716 µM); MIC (Nakaseomyces glabratus [25]): 0.25 µg/mL (≈ 0.716 µM); MIC (Candida parapsilosis [16]): 0.016 µg/mL (≈ 0.0458 µM); MIC (Pichia kudriavzevii [26]): 0.25 µg/mL (≈ 0.716 µM)
OC(Cn1cncn1)(Cn1cncn1)c1ccc(F)cc1F [FLUCONAZOLE]	2 µg/mL (≈ 6.53 µM)	0.25 µg/mL (≈ 0.816 µM)	0.25 µg/mL (≈ 0.816 µM)	0.12 µg/mL (≈ 0.392 µM)	32 µg/mL (≈ 104 µM)	1 µg/mL (≈ 3.27 µM)	1 µg/mL (≈ 3.27 µM)	1 µg/mL (≈ 3.27 µM)	2 µg/mL (≈ 6.53 µM)	> 256 µg/mL	16 µg/mL (≈ 52.2 µM)		1 µg/mL (≈ 3.27 µM)	1 µg/mL (≈ 3.27 µM)	1 µg/mL (≈ 3.27 µM)	0.5 µg/mL (≈ 1.63 µM)	2 µg/mL (≈ 6.53 µM)	4 µg/mL (≈ 13.1 µM)	2 µg/mL (≈ 6.53 µM)	0.12 µg/mL (≈ 0.392 µM)	MIC (Candida albicans [3]): 0.12 µg/mL (≈ 0.392 µM); MIC (Pichia kudriavzevii [23]): 64 µg/mL (≈ 209 µM); MIC (Pichia kudriavzevii [24]): 32 µg/mL (≈ 104 µM); MIC (Candida parapsilosis [16]): 2 µg/mL (≈ 6.53 µM); MIC (Pichia kudriavzevii [26]): 32 µg/mL (≈ 104 µM)
Cc1c(/[N+]([O-])=N/C(N)=O)c(-c2cccs2)nn1C	> 128 µg/mL	> 128 µg/mL	> 128 µg/mL	> 128 µg/mL	> 128 µg/mL	> 128 µg/mL	> 128 µg/mL	> 128 µg/mL	> 128 µg/mL	> 128 µg/mL	> 128 µg/mL	> 128 µg/mL	> 128 µg/mL	> 128 µg/mL	> 128 µg/mL	64 µg/mL (≈ 241 µM)	64 µg/mL (≈ 241 µM)	128 µg/mL (≈ 482 µM)	128 µg/mL (≈ 482 µM)	> 128 µg/mL	MIC (Pichia kudriavzevii [23]): > 128 µg/mL; MIC (Pichia kudriavzevii [24]): > 128 µg/mL; MIC (Nakaseomyces glabratus [25]): > 128 µg/mL; MIC (Pichia kudriavzevii [26]): > 128 µg/mL
Cc1ccc(S(=O)(=O)/N=[N+](\[O-])c2c(-c3cccs3)nn(C)c2C)cc1	> 128 µg/mL	> 128 µg/mL	> 128 µg/mL	> 128 µg/mL	> 128 µg/mL	> 128 µg/mL	> 128 µg/mL	> 128 µg/mL	> 128 µg/mL	> 128 µg/mL	> 128 µg/mL	> 128 µg/mL	> 128 µg/mL	> 128 µg/mL	> 128 µg/mL	64 µg/mL (≈ 170 µM)	64 µg/mL (≈ 170 µM)	128 µg/mL (≈ 340 µM)	128 µg/mL (≈ 340 µM)	> 128 µg/mL	MIC (Pichia kudriavzevii [23]): > 128 µg/mL; MIC (Pichia kudriavzevii [24]): > 128 µg/mL; MIC (Nakaseomyces glabratus [25]): > 128 µg/mL; MIC (Pichia kudriavzevii [26]): > 128 µg/mL
